Screens as filed in PubChem BioAssay.
Autophagy mod = autophagy modulators in MEF cells, primary screen, imaging, high-content, MEF GFP-LC3. 190,000 tested, 0.98% active. MEF GFP-LC3 puncta imaging; test concentration mostly 10 µM. calls only at 10 µM (by protocol). AID 463193, 2010;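 active means percentage of spot-positive cells more than 3 SD above its plate mean, without a fluorescence outlier flag or 80% toxicity; inconclusive means no clear call, values can overlap the other calls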
Insulin prom up = insulin promoter activators in MIN6 cells, imaging, high-content screening, mouse beta cells | MIN6 insulin promoter-GFP reporter; active compounds read high | 190,000 tested, 0.3% active | z-score at 5 µM;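 active means z-score above 3 at 5 µM with at least 500 cells counted in the well; inconclusive means wells under 500 cells, flagged as cytotoxic or low count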
ABCB1 inh = ABCB1 efflux pump inhibitors, primary screen, cell-based, multiplex, flow cytometry, ABCG2 counter-screen; 190,000 tested, 0.067% active; AID 1326, 2008; inhibition, % at 6.6 µM; CCRF-Adr cells, JC-1 efflux; in the data active means inhibition above about 40%;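 further: higher value means more JC-1 retained so stronger ABCB1 efflux block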
Target sequence (P08183 whole entry, looked up): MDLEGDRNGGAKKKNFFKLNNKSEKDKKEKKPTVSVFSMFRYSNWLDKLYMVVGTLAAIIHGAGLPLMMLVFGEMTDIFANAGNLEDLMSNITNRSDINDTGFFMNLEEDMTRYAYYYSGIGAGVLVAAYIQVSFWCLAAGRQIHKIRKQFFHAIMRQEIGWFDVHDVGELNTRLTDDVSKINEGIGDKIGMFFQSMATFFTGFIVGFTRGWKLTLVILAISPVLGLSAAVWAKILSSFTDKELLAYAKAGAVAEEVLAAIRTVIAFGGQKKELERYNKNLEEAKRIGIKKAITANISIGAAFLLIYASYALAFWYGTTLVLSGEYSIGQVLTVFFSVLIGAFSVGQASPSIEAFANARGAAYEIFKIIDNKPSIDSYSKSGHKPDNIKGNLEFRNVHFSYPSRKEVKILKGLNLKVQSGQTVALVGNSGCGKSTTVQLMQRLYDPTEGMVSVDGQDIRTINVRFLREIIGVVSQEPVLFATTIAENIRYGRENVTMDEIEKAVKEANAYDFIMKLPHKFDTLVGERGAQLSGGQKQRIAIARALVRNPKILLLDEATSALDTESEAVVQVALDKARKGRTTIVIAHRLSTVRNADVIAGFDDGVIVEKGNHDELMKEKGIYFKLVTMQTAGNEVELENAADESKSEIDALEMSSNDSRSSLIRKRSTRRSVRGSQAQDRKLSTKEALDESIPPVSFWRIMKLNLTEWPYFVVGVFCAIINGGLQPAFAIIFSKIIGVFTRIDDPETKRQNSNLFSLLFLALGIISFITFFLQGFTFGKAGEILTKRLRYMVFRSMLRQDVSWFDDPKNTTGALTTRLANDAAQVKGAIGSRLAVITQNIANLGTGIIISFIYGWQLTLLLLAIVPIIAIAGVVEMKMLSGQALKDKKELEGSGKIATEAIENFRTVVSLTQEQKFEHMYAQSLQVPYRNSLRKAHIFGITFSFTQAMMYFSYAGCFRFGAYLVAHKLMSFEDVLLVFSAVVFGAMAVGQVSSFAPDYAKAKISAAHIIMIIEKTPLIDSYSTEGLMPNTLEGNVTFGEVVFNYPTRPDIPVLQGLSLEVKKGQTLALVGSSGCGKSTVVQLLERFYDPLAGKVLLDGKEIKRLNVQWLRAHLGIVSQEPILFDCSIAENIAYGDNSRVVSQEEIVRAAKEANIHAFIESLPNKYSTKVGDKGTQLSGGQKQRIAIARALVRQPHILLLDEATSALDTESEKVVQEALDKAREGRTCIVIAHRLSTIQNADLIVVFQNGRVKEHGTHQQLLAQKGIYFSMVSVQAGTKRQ
ROMK primary = ROMK potassium channel modulators, primary screen, cell-based, thallium flux, MLSMR library. ATP-sensitive inward rectifier potassium channel 1 (Homo sapiens), P48048. Tet-inducible ROMK, thallium flux fluorescence; actives lie on both sides. B-score at 10 µM. 130,000 tested, 2% active. AID 1918, 2009;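 active means signal ratio slope over the read window, or its plate-corrected B-score, at least 3 SD from the plate mean, either direction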;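 further: B-score of the F/F0 ratio slope over 7 to 12 s after thallium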
ABCG2 block = ABCG2 efflux pump inhibitors, primary screen, multiplex with ABCB1, IgMXP3 cells, flow cytometry | Broad substrate specificity ATP-binding cassette transporter ABCG2 (Homo sapiens), Q9UNQ0 | JC-1 efflux | inhibition, % at 6.6 µM | 190,000 tested, 0.1% active | AID 1325, 2008;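 active means inhibition above 80%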
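Measure – % inhibition of efflux relative to nicardipine and DMSO · Test system – ABCG2 IgMXP3 and barcoded ABCB1 CCRF-Adr cell mix · Control set – nicardipine as high control, DMSO as low control · Compound – one concentration, 6.6 µM final · Signal – flow cytometry of retained JC-1 fluorescence · Timing – 10 min exposure at 25 °C with rotation, no wash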
SDO1 yeast rescue = growth rescue of sdo1-depleted yeast, primary screen, S. cerevisiae, bone marrow failure model | 140,000 tested, 0.21% active | z-score at 10 µM | S. cerevisiae sdo1-depleted JHY4D growth rescue, OD600 30 h; active compounds read high; pdr5 snq2 efflux-pump mutant strain | AID 817, 2007;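 active means z-score above 3 at both the 24 hr and the 30 hr optical density reads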
sdo1 rescue conf = SDO1-depleted yeast growth rescue, concentration-response, diseases of bone marrow failure, JHY4D, OD600; shares compounds with SDO1 yeast rescue; S. cerevisiae JHY4D (SDO1-depleted) growth rescue, 30 h; active compounds read high; efflux-deficient strain, SNQ2 and PDR5 mutated; OD recovery (no concentration beside the values); 440 tested, 44% active; AID 949, 2007;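 active means yeast growth recovered at 30 hours, either rising with dose fitted slope above 0.001 or with average optical density gain above 0.07, some results past the limit were not filed as active; inactive means growth falling with dose or no effect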
ROMK hit retest = ROMK channel modulator hit retest, confirmation, cell-based, thallium flux, duplicate, resupplied hits. shares compounds with ROMK primary. fluorescence ratio; active compounds read low. normalized thallium flux (F/F0 slope) at 10 µM. 3,000 tested, 54% active. AID 1917, 2009;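 active means Flux at 10 µM at least 3 SD below or above vehicle control mean in one or both replicates; inconclusive means no clear call, values can overlap the other calls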
Each line names hits and unclear results; the compound was inactive in the other large screens (follow-up assays come after a bar, where shown). The list is not random: actives were taken first. Their share in the collection is about 2.3%.

C[C@H]1CCC/C=C/C2C[C@H](O)CC2[C@H](O)/C=C/C(=O)O1 (stereo not given in full)	Autophagy mod active (no result: Insulin prom up, ROMK primary)
COc1ccccc1N=Cc1c(O)n(C)c(=O)n(C)c1=O	SDO1 yeast rescue 3.2 | sdo1 rescue conf 0.083
Cc1nn(Cc2ccccc2)c(Cl)c1C(=O)NC1CCCc2ccccc21 (stereo not given)	Autophagy mod active
C=CCN1C(=O)/C(=C/c2cc(C)n(-c3cccnc3)c2C)C(=O)NC1=S	ROMK primary -2.9 | ROMK hit retest 0.067
Cc1ccc2c(c1)C1CN(C)CCC1N2C(=O)c1cn(-c2ccccc2)nc1-c1ccccc1 (stereo not given)	Autophagy mod active (no result: SDO1 yeast rescue)
COc1ccc(C2NCc3ccc4c(c3-n3cccc32)OCO4)cc1O (stereo not given)	Autophagy mod active (no result: ROMK primary)
CCCCn1c(O)c(/C=N/N2CCOCC2)c(=O)[nH]c1=S	none (no result: Autophagy mod, ABCB1 inh, ROMK primary, ABCG2 block, SDO1 yeast rescue)
O=c1[nH]c(=O)n(Cc2ccco2)c(O)c1C=NC1CCN(Cc2ccccc2)CC1	none (no result: Autophagy mod, ABCB1 inh, ROMK primary, ABCG2 block, SDO1 yeast rescue)
Cc1cc(C=C2C(=O)NC(=O)NC2=O)c(C)n1-c1cccnc1	none (no result: Autophagy mod, ABCB1 inh, ROMK primary, ABCG2 block, SDO1 yeast rescue)
Cc1ccc2c(c1)C1CN(C)CCC1N2C(=O)c1cccnc1Cl (stereo not given)	none (no result: Autophagy mod, ABCB1 inh, ROMK primary, ABCG2 block, SDO1 yeast rescue)
CCCCCCn1c(O)c(C=Nc2ccccc2N2CCOCC2)c(=O)[nH]c1=S	Insulin prom up 3.2 (no result: Autophagy mod, ABCB1 inh, ROMK primary, ABCG2 block, SDO1 yeast rescue)
Nc1ccccc1N=Cc1c(O)n(CCC2=CCCCC2)c(=O)[nH]c1=O	SDO1 yeast rescue 7.4 | sdo1 rescue conf inactive
CN(C)c1cccc2c(C#N)ccc(N(C)C)c12	none (no result: SDO1 yeast rescue)
CC/C(=N\N1CCN(C)CC1)c1c(O)[nH]c(=O)[nH]c1=O	none (no result: ROMK primary)
CC(C)OP(=O)(OC(C)C)C(NCc1ccccc1)c1ccccc1 (stereo not given)	none (no result: SDO1 yeast rescue)
O=[N+]([O-])c1cc(-n2cnnn2)c(O)c([N+](=O)[O-])c1	none (no result: Autophagy mod, ABCB1 inh, ROMK primary, ABCG2 block, SDO1 yeast rescue)
CN1/C(=C\C=C\C2=[N+](C)c3ccc4ccccc4c3C2(C)C)C(C)(C)c2ccccc21	Autophagy mod active, Insulin prom up inconclusive (no result: ROMK primary)
CN(C)CCNC(=O)c1cccn(Cc2cccc(C(F)(F)F)c2)c1=O	Autophagy mod active (no result: SDO1 yeast rescue)
CN1/C(=C\C=Nc2ccccc2)C(C)(C)c2ccccc21	none
CCC(C)NC(=O)CN1C(=O)CN=C(c2ccccc2)c2ccccc21 (stereo not given)	none (no result: SDO1 yeast rescue)
Cc1nn(Cc2ccccc2)c(Cl)c1C(=O)Nc1ccc(OC(F)(F)F)cc1	none
OC(CNC1CCCCC1)C(F)(F)F (stereo not given)	none (no result: SDO1 yeast rescue)
O=C(N/N=C/c1c(O)n(CCC2=CCCCC2)c(=O)[nH]c1=O)c1ccccc1	none (no result: ROMK primary)
C[N+]1=C(/C=C/Nc2ccccc2)C(C)(C)c2ccccc21	SDO1 yeast rescue 6.2 | sdo1 rescue conf 0.14
COc1ccc(Oc2cc(NC(=O)c3nn(C)cc3[N+](=O)[O-])cc([N+](=O)[O-])c2)cc1	Autophagy mod active
c1ccc(-c2nc(N3CCOCC3)s[n+]2-c2ccccc2)cc1	none
COc1cc(CN2CCN(c3cc(C)ccc3C)CC2)ccc1O	Autophagy mod active (no result: ROMK primary)
Cc1cc2ccccc2c(=O)n1CC(=O)NCC(=O)N1CCC2(CC1)OCCO2	Autophagy mod active (no result: SDO1 yeast rescue)
Clc1ccc2c(c1)C(OC1CN3CCC1CC3)c1ccccc1CS2 (stereo not given)	Insulin prom up inconclusive (no result: ROMK primary)
COc1ccc(NC(=O)c2cn(CCC#N)nc2-c2cccc([N+](=O)[O-])c2)cc1	none (no result: Autophagy mod, ABCB1 inh, ROMK primary, ABCG2 block, SDO1 yeast rescue)
